Test results: ChEMBL document CHEMBL1144690, “Isolation of cytotoxic metabolites from targeted peruvian amazonian medicinal plants” (2008)
In brackets after ≈: the same amount, converted by molar mass. Activity calls are given as the source filed them. The calls are words filed in the database; no cut-off is given here.

What was measured:
[1] = test system: K562; experiment: Cytotoxicity against human K562 cells; assay type: functional
In short: (§1)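 Cells in 96-well plates exposed to serial dilutions of test sample (maximum 62.5 µg/mL for crude extract and fractions) or solvent-dilution controls for 48 h at 37 °C. Growth measured colorimetrically by sulforhodamine B staining, with percent inhibition taken against controls. GI50 is the concentration giving 50% absorbance reduction versus solvent controls, obtained by linear regression.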

[2] = test system: DU-145; experiment: Cytotoxicity against human DU145 cells; assay type: functional; in short: as §1
[3] = test system: Mycobacterium tuberculosis; experiment: Antimicrobial activity against Mycobacterium tuberculosis H37Rv at 25 ug/ml; assay type: functional, organism-based
[4] = test system: NCI-H460; experiment: Cytotoxicity against human H460 cells; assay type: functional; in short: as §1
[5] = test system: MCF7; experiment: Cytotoxicity against human MCF7 cells; assay type: functional; in short: as §1
[6] = test system: PC-3; experiment: Cytotoxicity against human PC3 cells; assay type: functional; in short: as §1
[7] = test system: HT-29; experiment: Cytotoxicity against human HT29 cells; assay type: functional; in short: as §1
[8] = test system: M14; experiment: Cytotoxicity against human M14 cells; assay type: functional; in short: as §1
[9] = test system: Vero; experiment: Cytotoxicity against african green monkey Vero cells; assay type: functional; conditions: Chlorocebus sabaeus; in short: as §1
[10] = test system: ME-180; experiment: Cytotoxicity against human ME180 cells; assay type: functional; in short: as §1
[11] = test system: Mycobacterium tuberculosis; experiment: Antimicrobial activity against Mycobacterium tuberculosis H37Rv; assay type: functional
In short: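 Tetrazolium microplate assay (TEMA) run in vitro against the drug-sensitive M. tuberculosis H37Rv strain.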

SMILES | GI50 [1] | GI50 [2] | Activity [3] | GI50 [4] | GI50 [5] | GI50 [6] | GI50 [7] | GI50 [8] | GI50 [9] | GI50 [10] | MIC [11]
COc1ccc(CCC(=O)c2c(O)cc(O)cc2OC)cc1 | 7.4 µg/mL (≈ 24.5 µM) | 41.7 µg/mL (≈ 138 µM) | inactive | 44.7 µg/mL (≈ 148 µM) | 22.9 µg/mL (≈ 75.7 µM) | 46.3 µg/mL (≈ 153 µM) | 35.5 µg/mL (≈ 117 µM) | 40.3 µg/mL (≈ 133 µM) | 40.4 µg/mL (≈ 134 µM) |  | 
Cc1cc(O)c2c(c1)C(=O)c1ccc(O)c(O)c1C2=O | 12.5 µg/mL (≈ 46.3 µM) | 7.9 µg/mL (≈ 29.2 µM) | inactive | 4.8 µg/mL (≈ 17.8 µM) | 7.3 µg/mL (≈ 27 µM) | 8.7 µg/mL (≈ 32.2 µM) | 6.5 µg/mL (≈ 24.1 µM) | 13.6 µg/mL (≈ 50.3 µM) |  | 13.2 µg/mL (≈ 48.8 µM) | 
COc1cc(O)cc(O)c1C(=O)CCc1ccc2c(c1)OCO2 | 8.4 µg/mL (≈ 26.6 µM) | 22.4 µg/mL (≈ 70.8 µM) | inactive | 27.4 µg/mL (≈ 86.6 µM) | 18.9 µg/mL (≈ 59.8 µM) | 24.5 µg/mL (≈ 77.5 µM) | 27.6 µg/mL (≈ 87.3 µM) | 23.4 µg/mL (≈ 74 µM) | 28.4 µg/mL (≈ 89.8 µM) |  | 
C=C(C)[C@@H]1CC[C@]2(C(=O)O)CC[C@]3(C)[C@H](CC[C@@H]4[C@@]5(C)CC[C@H](O)C(C)(C)[C@@H]5CC[C@]43C)[C@@H]12 [BETULINIC ACID] | 10.8 µg/mL (≈ 23.6 µM) | 35.3 µg/mL (≈ 77.3 µM) | inactive | 29.7 µg/mL (≈ 65 µM) | > 62.5 µg/mL | 31.3 µg/mL (≈ 68.5 µM) | 30.9 µg/mL (≈ 67.7 µM) | 32.6 µg/mL (≈ 71.4 µM) | 30.6 µg/mL (≈ 67 µM) | 27.8 µg/mL (≈ 60.9 µM) | 
C/C=C1/CN2CC[C@@]34c5ccccc5N5/C=C6/[C@H]7C[C@@H]8N(CC[C@@]89c8ccccc8N(/C=C(/[C@H]1C[C@H]23)[C@H]54)[C@@H]69)C/C7=C/C [BISNORDIHYDROTOXIFERINE] | < 1 µg/mL | 4.5 µg/mL (≈ 8.14 µM) |  | 1.6 µg/mL (≈ 2.89 µM) | 2 µg/mL (≈ 3.62 µM) | 2.1 µg/mL (≈ 3.8 µM) | > 1 µg/mL | 1.6 µg/mL (≈ 2.89 µM) | 2.7 µg/mL (≈ 4.88 µM) | 1.9 µg/mL (≈ 3.44 µM) | 12.5 µg/mL (≈ 22.6 µM)
Cc1cc(O)c2c(c1)C(=O)c1cccc(O)c1C2=O [CHRYSOPHANOL] | > 62.5 µg/mL | > 62.5 µg/mL | inactive | > 62.5 µg/mL | > 62.5 µg/mL | > 62.5 µg/mL | > 62.5 µg/mL | > 62.5 µg/mL | > 62.5 µg/mL | > 62.5 µg/mL | 
C[C@]12C=C[C@@]3(CC[C@H]4[C@@](C)(CCC[C@@]4(C)C(=O)O)[C@@H]3CC1)C2 [MONOGINOIC ACID] | > 62.5 µg/mL |  |  |  |  |  |  |  |  |  | 
CCCCCCCCCCCCCC(=O)O[C@@H]1[C@@H](C)[C@@]2(O)[C@@H](C=C(CO)C[C@]3(O)C(=O)C(C)=C[C@@H]23)[C@@H]2C(C)(C)[C@]12OC(C)=O [PHORBOL MYRISTATE ACETATE] | 0.00012 µg/mL |  |  |  |  |  |  |  |  |  | 
